Columns and labels:
[1] = Inhibition of huntingtin […] expression in human GM04281 cells with 69 CAG repeats within mutant allele by Western blotting; type: functional, cell-based; conditions: in the assay text read “17 CAG repeats within wild type allele” for “69 CAG repeats within mutant allele”
Outline: (§1)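 Patient-derived GM04281 fibroblasts carrying both wild-type and mutant HTT alleles were exposed to PNA-peptide conjugates, at 1 µM or across a concentration series. Mutant and wild-type HTT protein were measured separately by western blot and expressed relative to untreated cells. Experiments were run in triplicate.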

[2] = Ratio of IC50 for huntingtin […] expression in human GM04281 cells with 17 CAG repeats within wild type allele to huntingtin […] expression in human GM04281 cells with 69 CAG repeats within mutant allele; type: functional
[3] = Inhibition of huntingtin […] expression in human GM04281 cells with 17 CAG repeats within wild type allele by Western blotting; type: functional, cell-based; conditions: in the assay text read “69 CAG repeats within mutant allele” for “17 CAG repeats within wild type allele”; outline: as §1
[4] = Inhibition of huntingtin […] expression in human GM04281 cells with 69 CAG repeats within mutant allele at 0.2 to 2 uM by Western blotting; type: functional; outline: as §1
[5] = Inhibition of huntingtin […] expression in human GM04281 cells with 17 CAG repeats within wild type allele at >1 uM by Western blotting; type: functional; conditions: in the assay text read “69 CAG repeats within mutant allele” for “17 CAG repeats within wild type allele”; outline: as §1

Row | IC50 [1] [µM] | IC50 [3] [µM] | SMILES | Ratio IC50 [2] | inhibition (INH) [4] [%] | inhibition (INH) [5] [%]
1 | > 2 | 0.47 | Cc1cn(CC(=O)N(CCNC(=O)CN(CCNC(=O)CN(CCNC(=O)CN(CCNC(=O)CN(CCNC(=O)CN(CCNC(=O)CN(CCNC(=O)CN(CCNC(=O)CN(CCNC(=O)CN(CCNC(=O)CN(CCNC(=O)CN(CCN)C(=O)Cn2cnc3c(=O)[nH]c(N)nc32)C(=O)Cn2ccc(N)nc2=O)C(=O)Cn2cc(C)c(=O)[nH]c2=O)C(=O)Cn2cnc3c(=O)[nH]c(N)nc32)C(=O)Cn2ccc(N)nc2=O)C(=O)Cn2cc(C)c(=O)[nH]c2=O)C(=O)Cn2cnc3c(=O)[nH]c(N)nc32)C(=O)Cn2ccc(N)nc2=O)C(=O)Cn2cc(C)c(=O)[nH]c2=O)C(=O)Cn2cnc3c(=O)[nH]c(N)nc32)C(=O)Cn2ccc(N)nc2=O)CC(=O)NCCN(CC(N)=O)C(=O)Cn2cnc3c(=O)[nH]c(N)nc32)c(=O)[nH]c1=O | >4 |  | 
2 | 1.68 | 0.54 | Cc1cn(CC(=O)N(CCNC(=O)CN(CCNC(=O)CN(CCNC(=O)CN(CCNC(=O)CN(CCNC(=O)CN(CCNC(=O)CN(CCNC(=O)CN(CCNC(=O)CN(CCNC(=O)CN(CCNC(=O)CN(CCNC(=O)CN(CCN)C(=O)Cn2cnc3c(=O)[nH]c(N)nc32)C(=O)Cn2cc3cc(-c4c(OCCN)cccc4OCCN)[nH]c3nc2=O)C(=O)Cn2cc(C)c(=O)[nH]c2=O)C(=O)Cn2cnc3c(=O)[nH]c(N)nc32)C(=O)Cn2ccc(N)nc2=O)C(=O)Cn2cc(C)c(=O)[nH]c2=O)C(=O)Cn2cnc3c(=O)[nH]c(N)nc32)C(=O)Cn2ccc(N)nc2=O)C(=O)Cn2cc(C)c(=O)[nH]c2=O)C(=O)Cn2cnc3c(=O)[nH]c(N)nc32)C(=O)Cn2ccc(N)nc2=O)CC(=O)NCCN(CC(N)=O)C(=O)Cn2cnc3c(=O)[nH]c(N)nc32)c(=O)[nH]c1=O |  |  | 
3 | 1.86 | 0.71 | Cc1cn(CC(=O)N(CCNC(=O)CN(CCNC(=O)CN(CCNC(=O)CN(CCNC(=O)CN(CCNC(=O)CN(CCNC(=O)CN(CCNC(=O)CN(CCNC(=O)CN(CCNC(=O)CN(CCNC(=O)CN(CCNC(=O)CN(CCN)C(=O)Cn2cnc3c(=O)[nH]c(N)nc32)C(=O)Cn2ccc(N)nc2=O)C(=O)Cn2cc(C)c(=O)[nH]c2=O)C(=O)Cn2cnc3c(=O)[nH]c(N)nc32)C(=O)Cn2ccc(N)nc2=O)C(=O)Cn2cc(C)c(=O)[nH]c2=O)C(=O)Cn2cnc3c(=O)[nH]c(N)nc32)C(=O)Cn2cc3cc(-c4c(OCCN)cccc4OCCN)[nH]c3nc2=O)C(=O)Cn2cc(C)c(=O)[nH]c2=O)C(=O)Cn2cnc3c(=O)[nH]c(N)nc32)C(=O)Cn2ccc(N)nc2=O)CC(=O)NCCN(CC(N)=O)C(=O)Cn2cnc3c(=O)[nH]c(N)nc32)c(=O)[nH]c1=O |  |  | 
4 | 1.3 | 0.58 | Cc1cn(CC(=O)N(CCNC(=O)CN(CCNC(=O)CN(CCNC(=O)CN(CCNC(=O)CN(CCNC(=O)CN(CCNC(=O)CN(CCNC(=O)CN(CCNC(=O)CN(CCNC(=O)CN(CCNC(=O)CN(CCNC(=O)CN(CCN)C(=O)Cn2cnc3c(=O)[nH]c(N)nc32)C(=O)Cn2cc3cc(-c4c(OCCN)cccc4OCCN)[nH]c3nc2=O)C(=O)Cn2cc(C)c(=O)[nH]c2=O)C(=O)Cn2cnc3c(=O)[nH]c(N)nc32)C(=O)Cn2ccc(N)nc2=O)C(=O)Cn2cc(C)c(=O)[nH]c2=O)C(=O)Cn2cnc3c(=O)[nH]c(N)nc32)C(=O)Cn2cc3cc(-c4c(OCCN)cccc4OCCN)[nH]c3nc2=O)C(=O)Cn2cc(C)c(=O)[nH]c2=O)C(=O)Cn2cnc3c(=O)[nH]c(N)nc32)C(=O)Cn2ccc(N)nc2=O)CC(=O)NCCN(CC(N)=O)C(=O)Cn2cnc3c(=O)[nH]c(N)nc32)c(=O)[nH]c1=O |  |  | 
5 | > 4 | 0.97 | Cc1cn(CC(=O)N(CCNC(=O)CN(CCNC(=O)CN(CCNC(=O)CN(CCNC(=O)CN(CCNC(=O)CN(CCNC(=O)CN(CCNC(=O)CN(CCNC(=O)CN(CCNC(=O)CN(CCNC(=O)CN(CCNC(=O)CN(CCN)C(=O)Cn2cnc3c(=O)[nH]c(N)nc32)C(=O)Cn2cc3cc(-c4c(OCCN)cccc4OCCN)[nH]c3nc2=O)C(=O)Cn2cc(C)c(=O)[nH]c2=O)C(=O)Cn2cnc3c(=O)[nH]c(N)nc32)C(=O)Cn2cc3cc(-c4c(OCCN)cccc4OCCN)[nH]c3nc2=O)C(=O)Cn2cc(C)c(=O)[nH]c2=O)C(=O)Cn2cnc3c(=O)[nH]c(N)nc32)C(=O)Cn2cc3cc(-c4c(OCCN)cccc4OCCN)[nH]c3nc2=O)C(=O)Cn2cc(C)c(=O)[nH]c2=O)C(=O)Cn2cnc3c(=O)[nH]c(N)nc32)C(=O)Cn2ccc(N)nc2=O)CC(=O)NCCN(CC(N)=O)C(=O)Cn2cnc3c(=O)[nH]c(N)nc32)c(=O)[nH]c1=O |  | <50 | >50
6 | > 4 | 2.6 | Cc1cn(CC(=O)N(CCNC(=O)CN(CCNC(=O)CN(CCNC(=O)CN(CCNC(=O)CN(CCNC(=O)CN(CCNC(=O)CN(CCNC(=O)CN(CCNC(=O)CN(CCNC(=O)CN(CCNC(=O)CN(CCNC(=O)CN(CCN)C(=O)Cn2cnc3c(=O)[nH]c(N)nc32)C(=O)Cn2cc3cc(-c4c(OCCN)cccc4OCCN)[nH]c3nc2=O)C(=O)Cn2cc(C)c(=O)[nH]c2=O)C(=O)Cn2cnc3c(=O)[nH]c(N)nc32)C(=O)Cn2cc3cc(-c4c(OCCN)cccc4OCCN)[nH]c3nc2=O)C(=O)Cn2cc(C)c(=O)[nH]c2=O)C(=O)Cn2cnc3c(=O)[nH]c(N)nc32)C(=O)Cn2cc3cc(-c4c(OCCN)cccc4OCCN)[nH]c3nc2=O)C(=O)Cn2cc(C)c(=O)[nH]c2=O)C(=O)Cn2cnc3c(=O)[nH]c(N)nc32)C(=O)Cn2cc3cc(-c4c(OCCN)cccc4OCCN)[nH]c3nc2=O)CC(=O)NCCN(CC(N)=O)C(=O)Cn2cnc3c(=O)[nH]c(N)nc32)c(=O)[nH]c1=O |  |  | 

Reference: ChEMBL document CHEMBL1157006, “Cellular localization and allele-selective inhibition of mutant huntingtin protein by peptide nucleic acid oligomers containing the fluorescent nucleobase [bis-o-(aminoethoxy)phenyl]pyrrolocytosine” (Bioorg Med Chem Lett, 2009)
